Here are results for one protein from ChEMBL document CHEMBL4229443, “Activation studies with amines and amino acids of the α-carbonic anhydrase from the pathogenic protozoan Trypanosoma cruzi” (Bioorg Med Chem, 2018).

Compound in the data set: N[C@@H](Cc1c[nH]c2ccccc12)C(=O)O
The data set is described as follows: Activation of Trypanosoma cruzi CA assessed as Kcat at 10 uM preincubated for 15 mins followed by CO2 addition by stopped-flow assay (reference value: 1.2 10^6/s). In outline:
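kcat of recombinant TcCA measured with 10 µM activator after 15 min pre-incubation at room temperature. Stopped-flow CO2 hydration in 10 mM Hepes pH 7.5 with 0.1 M Na2SO4 and 0.2 mM phenol red (557 nm), 25 °C. Initial velocities from the first 5–10% of the reaction, uncatalyzed rate subtracted. Mean of at least three determinations.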

B1: Carbonic anhydrase-like protein, putative (Trypanosoma cruzi (strain CL Brener)), Q4CVY4 (protein)
chain: MTCGIRRGEGREGSKMVKAVIFSLLCLHVHALMSPVSAENGYTTAGLPREKPQGPQWGYTNLTAWPKLCQTGKQQSPVSFSELQPNEVVHRKDMGPLVFSRDCKFAAEKTSLKIENEVNTISVRFIPLDDPTNKFPSLCTVRDPTDPDSPEYHLVSMHFHSPAEHVLPCANPDAELHLVFAHTQQSRQPHLMVVVVQLVASDKINSTSVAALKHILLDGSLPPKRAVTTCTLTENMTIAGFLPQSGSYFAYNGSLTTPPCTEGVLFVVLTSPQIISKTALERLVEAFQRARPGNHNGNHRPTQPLNGRVVYHFVDMHHMNYSMCMRDMENHHTNSSQMAGMSGAMQHMNCSMCMRNMENHHKNSSQMEGMSGAMQHMNCSMCMRNMENHHKNSSQMAGMSGAMQHMNCSMCMRNMENHHTNSSQMAGMSGAMQHMNCSMCMRNMENHHKNSSQMAGMSGAMQHMNCSMCMRNMENHHTNSSQMAGMSGAMQHMNCSMCMRNMENHHTNSSQMAGMSGAMQHMNCSMCMRNMENHHKNSSQMEGMSSEEMSMMERSANESSGAQLAGLASEENATNTSSAPANKWPHQFNSRERLFLIAAALVLLLVTFILYRWRNSSARETETESLFRSHEGYGTTNP
Turning to B1, the kcat is 7.8 ×10⁶ /s.
